“Also recorded” adds a separate entry of the source.
Assays:
H3K4me0 peptide = test: Peptide pull-down with recombinant wild-type and mutant PHDs or individual PHDs; type: binding; conditions: biotinylated histone peptides; recombinant PHDs of Chd5
SK-N-AS cells [1] = test: Differentiation of SK-N-AS cells; type: cell-based, human; conditions: for cell morphology / differentiation: SK-N-AS, dox-inducible expression; for MAP2 expression: immunofluorescence, neuronal marker MAP2
SK-N-AS cells [2] = test: Tumor growth of SK-N-AS cells injected subcutaneously into athymic nude mice; type: in vivo, human; conditions: SK-N-AS cells s.c., dox-diet
Summary of the method: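 SK-N-AS cells carry rtTA plus dox-inducible vector, wild-type or PHD-mutant Chd5. 1.6 × 10^6 cells mixed with Matrigel are injected s.c. into irradiated athymic nude mice. One cohort gets normal diet; the other gets dox diet from two days before injection onward. A blinded observer measures tumours. Read-outs are fold increase in tumour volume over 17 days (mean ± S.E.M.) and percentage change, dox-treated versus untreated.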

[3] = test system: Chd5 target gene expression; test: qRT-PCR of Chd5 target genes in mefs; type: cell-based, mouse; conditions: qRT-PCR normalized with actin, with (+) vs without (−) dox
mefs = test: Proliferation of mefs with dox-inducible Chd5 or PHD-mutants; type: cell-based, mouse; conditions: for effect on mef proliferation: dox-induced (0.2 μg/ml dox) vs untreated
Summary of the method: (§1)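 Mouse Chd5 (wild-type or PHD point mutants) is introduced by retrovirus in a dox-inducible vector, with SK-N-AS cells stably expressing rtTA. Mefs are seeded at 5 × 10^4 cells per 6 cm dish and SK-N-AS at 2.5 × 10^4 cells. Cells grow in DMEM with 100 μg/ml hygromycin B and 0.5 μg/ml puromycin, ±0.2 μg/ml dox. Cells are counted over days in triplicate (Coulter counter or crystal violet); mean ± S.D., two-tailed t-test.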

SK-N-AS cells [4] = test: Proliferation of SK-N-AS cells with dox-inducible Chd5 or PHD-mutants; type: cell-based, human; conditions: for effect on SK-N-AS proliferation: dox-induced (0.2 μg/ml dox) vs untreated; for reduction of SK-N-AS proliferation: dox-induced
Summary of the method: as §1

[5] = test system: recombinant tandem PHDs of Chd5; test: Biotinylated histone peptide pull-down with recombinant Chd5 PHDs; type: binding, mouse; conditions: biotinylated histone peptides; in vitro pull-down
unmodified H3 = type: binding; conditions: purified Chd5-PHDs or nuclear lysates expressing Flag-tagged Chd5; unmodified H3 peptides
H3 peptide = type: binding; conditions: nuclear extracts from mefs; anti-Flag immunoblot
chromatin = test: Chromatin fractions from cells expressing Flag-tagged Chd5; type: cell-based

D434A: Chd5-PHD2 single amino acid mutant compromised for H3 binding
binding to H3K4me0 peptide (pull-down) (H3K4me0 peptide): compromised binding | cell morphology / differentiation (SK-N-AS cells [1]): classic stem-like neuroblastoma morphology with proliferative foci | MAP2 expression (SK-N-AS cells [1]): lower expression | effect on tumor growth (SK-N-AS cells [2]): failed to reduce tumor growth | effect on Chd5 target gene expression in mefs [3]: fail to do so; also recorded: not able to inhibit expression of Chd5-bound loci | effect on mef proliferation (mefs): defective in their ability to inhibit proliferation | effect on mef proliferation (mefs; listed as Chd5-PHD2-D434A): fail to do so

C[C@H]1c2cccc(O)c2C(=O)C2=C(O)[C@]3(O)C(=O)C(C(N)=O)=C(O)[C@@H](N(C)C)[C@@H]3[C@@H](O)[C@@H]21 [doxycycline, reference compound]
effect on mef proliferation (mefs): no significant effect

PHD2: individual PHD of Chd5, PHD2 (408–465) (GGCEEEEDDHMEFCRVCKDGGELLCCDACPSSYHLHCLNPPLPEIPNGEWLCPRCTCP; PHD2; UniProt A2A8L1 408-465, looked up, fragment)
binding to H3K4me0 peptide (pull-down) (H3K4me0 peptide): same binding preference for H3K4me0; also recorded: highest affinity

D361A: Chd5-PHD1 single amino acid mutant compromised for H3 binding
binding to H3K4me0 peptide (pull-down) (H3K4me0 peptide): compromised binding | effect on SK-N-AS proliferation (SK-N-AS cells [4]): no such effects are observed | cell morphology / differentiation (SK-N-AS cells [1]): classic stem-like neuroblastoma morphology with proliferative foci | MAP2 expression (SK-N-AS cells [1]): lower expression | effect on tumor growth (SK-N-AS cells [2]): failed to reduce tumor growth | effect on Chd5 target gene expression in mefs [3]: fail to do so; also recorded: not able to inhibit expression of Chd5-bound loci | effect on mef proliferation (mefs): defective in their ability to inhibit proliferation | effect on mef proliferation (mefs; listed as Chd5-PHD1-D361A): fail to do so

D346A/D434A: Chd5 double mutant, PHD1-D346A and PHD2-D434A
effect on Chd5 target gene expression in mefs [3]: fail to do so | effect on mef proliferation (mefs): fail to do so

unmodified H3 (1–21) peptide: biotinylated histone H3 (1–21) peptide
binding to recombinant tandem PHDs of Chd5 (pull-down) [5]: bind

PHD1: individual PHD of Chd5, PHD1 (345–403) (QDYCEVCQQGGEIILCDTCPRAYHLVCLDPELEKAPEGKWSCPHCEKEGIQWEPKDDDE; PHD1; UniProt A2A8L1 345-403, looked up, fragment)
binding to H3K4me0 peptide (pull-down) (H3K4me0 peptide): same binding preference for H3K4me0

D346A: Chd5-PHD1 single amino acid mutant; H3-binding-competent
binding to H3K4me0 peptide (pull-down) (H3K4me0 peptide): binds the H3K4me0 peptide | relative efficiency of H3 binding (unmodified H3): bind H3 more efficiently than PHD1-D361A, PHD2-D434A, and PHD2-D415A | pull-down by H3 peptide of Flag-tagged Chd5 (H3 peptide): are pulled down by H3 peptide | reduction of SK-N-AS proliferation (SK-N-AS cells [4]): about 17% | effect on SK-N-AS proliferation (SK-N-AS cells [4]): inhibited proliferation | effect on SK-N-AS proliferation (SK-N-AS cells [4]; listed as Chd5-PHD1-D346A): inhibits cellular proliferation | cell morphology / differentiation (SK-N-AS cells [1]): intermediate differentiation phenotype | cell morphology / differentiation (SK-N-AS cells [1]; listed as Chd5-D346A): partially-differentiated morphology | effect on Chd5 target gene expression in mefs [3]: repress target gene expression; also recorded: inhibit expression of several Chd5-bound genes | effect on mef proliferation (mefs): inhibited proliferation to an extent comparable to that of wild-type Chd5; also recorded: inhibit proliferation | effect on mef proliferation (mefs; listed as Chd5-PHD1-D346A): inhibits cellular proliferation

C432W: Chd5 mutant compromised for H3 binding
effect on Chd5 target gene expression in mefs [3]: not able to inhibit expression of Chd5-bound loci | effect on mef proliferation (mefs): defective in their ability to inhibit proliferation

D415A: Chd5 mutant compromised for H3 binding
effect on mef proliferation (mefs): defective in their ability to inhibit proliferation

G355A: Chd5 mutant compromised for H3 binding
effect on Chd5 target gene expression in mefs [3]: not able to inhibit expression of Chd5-bound loci | effect on mef proliferation (mefs): defective in their ability to inhibit proliferation

W384A: H3-binding-competent Chd5-PHD mutant
effect on Chd5 target gene expression in mefs [3]: inhibit expression of several Chd5-bound genes | effect on mef proliferation (mefs): inhibited proliferation to an extent comparable to that of wild-type Chd5; also recorded: inhibit proliferation

wild-type Chd5: full-length mouse Chd5 (chromodomain helicase DNA-binding protein 5)
pull-down by H3 peptide of Flag-tagged Chd5 (H3 peptide): are pulled down by H3 peptide | reduction of SK-N-AS proliferation (SK-N-AS cells [4]): about 17% | effect on SK-N-AS proliferation (SK-N-AS cells [4]): inhibited proliferation; also recorded: inhibits cellular proliferation | cell morphology / differentiation (SK-N-AS cells [1]): flat epithelial-like morphology; also recorded: differentiated cellular morphology | MAP2 expression (SK-N-AS cells [1]): increased expression; also recorded: increase in MAP2 expression | association with chromatin (chromatin): associated with chromatin | effect on tumor growth (SK-N-AS cells [2]): reduces tumorigenesis in vivo much more efficiently | effect on Chd5 target gene expression in mefs [3]: repress target gene expression | effect on Chd5 target gene expression in mefs ([3]; listed as Chd5): inhibits expression of the oncogenic PcG protein Bmi1 | effect on mef proliferation (mefs): inhibited proliferation; also recorded: inhibits cellular proliferation | inhibition of proliferation in mefs (mefs; dox-induced, see Figure 3A): 54%

— article PMC3575599 (Cell reports, 2013)
